# Assay results as given in PMC11044719 (Journal of Enzyme Inhibition and Medicinal Chemistry, 2024).
# Experiments:
# FGFR4 kinase = FGFR4 kinase (Homo sapiens, UniProt P22455); experiment: biochemical; type: biochemical; conditions: for inhibition at 1 µM: read-out: % inhibition against FGFR4 kinase
# FGFR3 = FGFR3 (Homo sapiens, UniProt P22607); experiment: In vitro kinase assay; type: biochemical; conditions: read-out: % inhibition at 1 μM FGFR3
# Outline: (§1)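 Test compound at 0.1 and 1 μM against each FGFR isoform with ATP at its Km concentration; percent inhibition reported.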
# [1] = Metabolic stability assay in mouse liver microsomes; type: in vitro ADME; conditions: pH 7
# Outline: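 Human or mouse liver microsomes (0.5 mg/ml) were pre-incubated 5 min at 37 °C with 1 μM test compound in 0.1 M phosphate buffer, pH 7. NADPH regenerating system was added and the mix incubated 30 min at 37 °C. Acetonitrile with internal standard stopped the reaction. Parent compound was measured by LC-MS/MS, with % remaining at 30 min versus 0 min, in duplicate.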
# [2] = Metabolic stability assay in human liver microsomes; type: in vitro ADME; conditions: pH 7
# FGFR2 = FGFR2 (Homo sapiens, UniProt P21802); experiment: In vitro kinase assay; type: biochemical; conditions: read-out: % inhibition at 1 μM FGFR2
# Sequence of FGFR2 (P21802 22-821): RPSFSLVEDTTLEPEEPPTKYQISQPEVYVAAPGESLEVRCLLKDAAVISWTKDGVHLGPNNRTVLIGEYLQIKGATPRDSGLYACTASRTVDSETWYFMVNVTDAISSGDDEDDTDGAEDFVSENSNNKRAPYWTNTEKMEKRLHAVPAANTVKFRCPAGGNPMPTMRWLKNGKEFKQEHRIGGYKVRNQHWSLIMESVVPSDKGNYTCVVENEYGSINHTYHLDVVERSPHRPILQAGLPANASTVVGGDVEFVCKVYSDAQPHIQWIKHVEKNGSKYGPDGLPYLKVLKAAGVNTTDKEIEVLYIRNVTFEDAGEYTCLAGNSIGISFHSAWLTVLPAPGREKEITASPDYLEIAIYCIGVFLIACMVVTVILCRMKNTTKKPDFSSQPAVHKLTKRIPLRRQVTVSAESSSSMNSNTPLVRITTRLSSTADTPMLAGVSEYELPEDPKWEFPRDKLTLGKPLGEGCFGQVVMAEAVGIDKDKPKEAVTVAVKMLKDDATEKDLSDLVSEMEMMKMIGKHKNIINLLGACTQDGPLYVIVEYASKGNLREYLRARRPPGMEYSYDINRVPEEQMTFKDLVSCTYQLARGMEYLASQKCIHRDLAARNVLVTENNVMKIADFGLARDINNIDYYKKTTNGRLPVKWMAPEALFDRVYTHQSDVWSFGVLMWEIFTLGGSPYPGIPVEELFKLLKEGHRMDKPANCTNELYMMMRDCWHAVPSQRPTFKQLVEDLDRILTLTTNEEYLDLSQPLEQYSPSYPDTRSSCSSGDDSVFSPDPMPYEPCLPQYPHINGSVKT
# Outline: as §1
# FGFR1 = FGFR1 (Homo sapiens, UniProt P11362); experiment: In vitro kinase assay; type: biochemical; conditions: read-out: % inhibition at 1 μM FGFR1
# Sequence of FGFR1 (P11362 22-822): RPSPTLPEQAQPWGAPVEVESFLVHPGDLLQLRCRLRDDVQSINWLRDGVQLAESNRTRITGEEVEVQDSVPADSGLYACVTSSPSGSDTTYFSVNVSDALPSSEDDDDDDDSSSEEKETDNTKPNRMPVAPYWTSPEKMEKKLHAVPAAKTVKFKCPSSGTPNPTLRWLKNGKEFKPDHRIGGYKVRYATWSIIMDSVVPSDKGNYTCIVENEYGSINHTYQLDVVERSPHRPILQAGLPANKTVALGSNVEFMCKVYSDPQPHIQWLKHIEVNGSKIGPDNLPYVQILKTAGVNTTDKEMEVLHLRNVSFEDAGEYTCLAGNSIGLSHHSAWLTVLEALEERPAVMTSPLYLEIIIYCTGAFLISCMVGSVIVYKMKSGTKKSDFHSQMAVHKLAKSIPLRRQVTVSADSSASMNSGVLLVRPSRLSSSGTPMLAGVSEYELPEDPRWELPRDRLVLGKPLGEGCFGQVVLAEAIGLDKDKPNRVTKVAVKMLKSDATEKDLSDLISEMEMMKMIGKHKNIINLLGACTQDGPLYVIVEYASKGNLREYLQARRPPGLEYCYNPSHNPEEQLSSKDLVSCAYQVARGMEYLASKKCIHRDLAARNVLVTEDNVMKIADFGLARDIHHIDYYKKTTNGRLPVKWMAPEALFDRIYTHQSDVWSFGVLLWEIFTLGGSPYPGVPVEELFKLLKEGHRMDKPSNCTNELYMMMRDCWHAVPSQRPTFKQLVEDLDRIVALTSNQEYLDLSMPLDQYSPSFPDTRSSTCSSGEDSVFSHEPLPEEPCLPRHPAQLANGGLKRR
# Outline: as §1
# Sequence of FGFR4 kinase (P22455 22-802): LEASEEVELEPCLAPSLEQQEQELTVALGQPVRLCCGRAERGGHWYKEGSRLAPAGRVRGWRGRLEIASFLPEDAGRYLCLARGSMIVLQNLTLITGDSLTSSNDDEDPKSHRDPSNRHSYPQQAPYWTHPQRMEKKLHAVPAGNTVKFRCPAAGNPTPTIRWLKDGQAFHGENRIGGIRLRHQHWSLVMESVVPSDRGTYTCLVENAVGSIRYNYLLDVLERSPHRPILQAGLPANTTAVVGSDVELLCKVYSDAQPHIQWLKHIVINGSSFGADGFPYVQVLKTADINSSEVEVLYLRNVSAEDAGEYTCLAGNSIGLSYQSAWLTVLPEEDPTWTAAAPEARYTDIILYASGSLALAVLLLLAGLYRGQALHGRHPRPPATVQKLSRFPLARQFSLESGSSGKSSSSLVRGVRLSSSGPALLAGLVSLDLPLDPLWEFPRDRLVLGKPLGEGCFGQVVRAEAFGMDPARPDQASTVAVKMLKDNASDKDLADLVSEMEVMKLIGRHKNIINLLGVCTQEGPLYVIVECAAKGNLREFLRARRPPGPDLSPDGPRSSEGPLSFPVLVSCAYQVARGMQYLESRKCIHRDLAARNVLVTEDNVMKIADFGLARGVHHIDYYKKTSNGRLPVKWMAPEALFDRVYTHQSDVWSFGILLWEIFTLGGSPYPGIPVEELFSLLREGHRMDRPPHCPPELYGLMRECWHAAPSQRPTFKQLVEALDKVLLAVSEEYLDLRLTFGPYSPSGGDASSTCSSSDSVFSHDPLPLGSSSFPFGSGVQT
# Sequence of FGFR3 (P22607 23-806): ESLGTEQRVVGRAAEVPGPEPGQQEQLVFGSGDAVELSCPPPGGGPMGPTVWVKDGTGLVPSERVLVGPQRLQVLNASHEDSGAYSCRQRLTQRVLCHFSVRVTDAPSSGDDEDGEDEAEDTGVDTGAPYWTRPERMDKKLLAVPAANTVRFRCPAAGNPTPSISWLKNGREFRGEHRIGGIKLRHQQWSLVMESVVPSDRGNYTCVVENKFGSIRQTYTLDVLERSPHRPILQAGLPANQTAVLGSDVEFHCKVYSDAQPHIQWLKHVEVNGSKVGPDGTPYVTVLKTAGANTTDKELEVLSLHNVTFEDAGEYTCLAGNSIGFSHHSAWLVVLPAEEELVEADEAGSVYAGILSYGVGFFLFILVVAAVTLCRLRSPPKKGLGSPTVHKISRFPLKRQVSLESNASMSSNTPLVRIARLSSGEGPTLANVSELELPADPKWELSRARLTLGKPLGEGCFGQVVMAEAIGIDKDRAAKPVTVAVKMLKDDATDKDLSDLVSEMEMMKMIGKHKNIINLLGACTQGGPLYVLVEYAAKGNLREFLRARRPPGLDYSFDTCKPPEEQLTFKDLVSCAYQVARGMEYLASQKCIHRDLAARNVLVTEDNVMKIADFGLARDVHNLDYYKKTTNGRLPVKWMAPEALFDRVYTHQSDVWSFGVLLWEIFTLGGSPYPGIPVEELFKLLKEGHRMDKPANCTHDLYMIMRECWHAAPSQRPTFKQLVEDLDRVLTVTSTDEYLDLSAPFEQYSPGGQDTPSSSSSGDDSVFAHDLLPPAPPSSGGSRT
Structure (SMILES),inhibition at 1 µM (FGFR4 kinase) [%],also measured
"C=CC(=O)Nc1ccccc1C(=O)Nc1cccnn1 [2a, 2-Acrylamido-N-(pyridazin-3-yl)benzamide]",21,–
"C=CC(=O)Nc1ccccc1C(=O)Nc1ccccn1 [2b, 2-Acrylamido-N-(pyridin-2-yl)benzamide]",9,–
"C=CC(=O)Nc1ccccc1C(=O)Nc1cccnc1 [2c, 2-Acrylamido-N-(pyridin-3-yl)benzamide]",7,–
"C=CC(=O)Nc1ccccc1C(=O)Nc1ncccn1 [2d, 2-Acrylamido-N-(pyrimidin-2-yl)benzamide]",6,–
"C=CC(=O)Nc1ccccc1C(=O)Nc1ccncn1 [2e, 2-Acrylamido-N-(pyrimidin-4-yl)benzamide]",12,–
"C=CC(=O)Nc1ccccc1C(=O)Nc1cnccn1 [2f, 2-Acrylamido-N-(pyrazin-2-yl)benzamide]",9,–
"C=CC(=O)Nc1ccccc1C(=O)Nc1ccc(Cl)nn1 [2g, 2-Acrylamido-N-(6-chloropyridazin-3-yl)benzamide]",30,–
"C#Cc1ccc(NC(=O)c2ccccc2NC(=O)C=C)cn1 [2h, 2-Acrylamido-N-(6-ethynylpyridin-3-yl)benzamide]",44,–
"C#Cc1ccc(NC(=O)c2ccccc2NC(=O)C=C)nn1 [2i, 2-Acrylamido-N-(6-ethynylpyridazin-3-yl)benzamide]",49,–
"C=CC(=O)Nc1ccccc1C(=O)Nc1cc(C)on1 [2j, 2-Acrylamido-N-(5-methylisoxazol-3-yl)benzamide]",5,–
"C=CC(=O)Nc1ccccc1C(=O)Nc1n[nH]c2ccccc12 [2k, 2-Acrylamido-N-(1H-indazol-3-yl)benzamide]",4,–
"C=CC(=O)Nc1ccccc1C(=O)Nc1ncnc2ccccc12 [2l, 2-Acrylamido-N-(quinazolin-4-yl)benzamide]",0,–
"C=CC(=O)Nc1ccccc1C(=O)Nc1ccc(C#CCN(C)C)nn1 [4a, 2-Acrylamido-N-(6–(3-(dimethylamino)prop-1-yn-1-yl)pyridazin-3-yl)benzamide]",10,–
"C=CC(=O)Nc1ccccc1C(=O)Nc1ccc(C#CCOC)nn1 [4b, 2-Acrylamido-N-(6–(3-methoxyprop-1-yn-1-yl)pyridazin-3-yl)benzamide]",47,–
"C=CC(=O)Nc1ccccc1C(=O)Nc1ccc(C#Cc2ccc(OC)cc2)nn1 [4c, 2-Acrylamido-N-(6-((4-methoxyphenyl)ethynyl)pyridazin-3-yl)benzamide]",97,"inhibition at 1 µM (FGFR3): 0%; remaining at 0.5 h, 1 μM [1]: 25.2%; remaining at 0.5 h, 1 μM [2]: 7.5%; IC50 (FGFR4 kinase): 33 nM; fold more potent than staurosporin (IC50) (FGFR4 kinase): 5 fold; fold improvement of IC50 compared to that of other derivatives (FGFR4 kinase; FGFR4 IC50 compared with other derivatives of Table 3): ~10 fold"
"C=CC(=O)Nc1ccccc1C(=O)Nc1ccc(C#Cc2cccc(OC)c2)nn1 [4d, 2-Acrylamido-N-(6-((3-methoxyphenyl)ethynyl)pyridazin-3-yl)benzamide]",86,IC50 (FGFR4 kinase): 424 nM

Structure (SMILES),inhibition at 1 µM (FGFR4 kinase) [%],also measured
"C=CC(=O)Nc1ccccc1C(=O)Nc1ccc(C#Cc2ccccc2OC)nn1 [4e, 2-Acrylamido-N-(6-((2-methoxyphenyl)ethynyl)pyridazin-3-yl)benzamide]",42,–
"C=CC(=O)Nc1ccccc1C(=O)Nc1ccc(C#Cc2cc(OC)cc(OC)c2)nn1 [4f, 2-Acrylamido-N-(6-((3,5-dimethoxyphenyl)ethynyl)pyridazin-3-yl)benzamide]",80,–
"C=CC(=O)Nc1ccccc1C(=O)Nc1ccc(C#Cc2cccc(N(C)C)c2)nn1 [4g, 2-Acrylamido-N-(6-((3-(dimethylamino)phenyl)ethynyl)pyridazin-3-yl)benzamide]",59,–
"C=CC(=O)Nc1ccccc1C(=O)Nc1ccc(C#Cc2ccc(N(C)C)cc2)nn1 [4h, 2-Acrylamido-N-(6-((4-(dimethylamino)phenyl)ethynyl)pyridazin-3-yl)benzamide]",92,–
"C=CC(=O)Nc1ccccc1C(=O)Nc1ccc(C#Cc2ccccc2)nn1 [4i, 2-Acrylamido-N-(6-(phenylethynyl)pyridazin-3-yl)benzamide]",91,IC50 (FGFR4 kinase): 235 nM
"C=CC(=O)Nc1ccccc1C(=O)Nc1ccc(C#Cc2cccnc2)nn1 [4j, 2-Acrylamido-N-(6-(pyridin-3-ylethynyl)pyridazin-3-yl)benzamide]",13,–
"C=CC(=O)Nc1ccccc1C(=O)Nc1ccc(C#CC2CCCCC2)nn1 [4k, 2-Acrylamido-N-(6-(cyclohexylethynyl)pyridazin-3-yl)benzamide]",25,–
"C=CC(=O)Nc1ccccc1C(=O)Nc1ccc(C#Cc2cccc3ccccc23)nn1 [4l, 2-Acrylamido-N-(6-(naphthalen-1-ylethynyl)pyridazin-3-yl)benzamide]",17,–
"C=CC(=O)Nc1ccccc1C(=O)Nc1ccc(C#CCOc2cccc(OC)c2)nn1 [4m, 2-Acrylamido-N-(6–(3-(3-methoxyphenoxy)prop-1-yn-1-yl)pyridazin-3-yl)benzamide]",37,–
"C=CC(=O)Nc1ccccc1C(=O)Nc1ccc(Oc2cccc(OC)c2)nn1 [4n, 2-Acrylamido-N-(6–(3-methoxyphenoxy)pyridazin-3-yl)benzamide]",7,–
"C=CC(=O)Nc1ccccc1C(=O)Nc1ccc(-c2cccc(OC)c2)nn1 [4o, 2-Acrylamido-N-(6–(3-methoxyphenyl)pyridazin-3-yl)benzamide]",39,–
"C=CC(=O)Nc1ccccc1C(=O)Nc1ccc(CCc2cccc(OC)c2)nn1 [4p, 2-Acrylamido-N-(6–(3-methoxyphenethyl)pyridazin-3-yl)benzamide]",26,–
"C=CC(=O)Nc1ccccc1C(=O)Nc1ccc(CCc2cccc(N(C)C)c2)nn1 [4q, 2-Acrylamido-N-(6–(3-(dimethylamino)phenethyl)pyridazin-3-yl)benzamide]",13,–
"C=CC(=O)Nc1ccccc1C(=O)Nc1ccc(C#Cc2ccc3c(c2)OCO3)nn1 [4s, 2-Acrylamido-N-(6–(2-(1,3-benzodioxol-5-yl)ethynyl)pyridazin-3-yl)benzamide]",92,"remaining at 0.5 h, 1 μM [1]: 53.9%; remaining at 0.5 h, 1 μM [2]: 62.1%; IC50 (FGFR4 kinase): 319 nM"
"CCC(=O)Nc1ccccc1C(=O)Nc1ccc(C#Cc2ccc(OC)cc2)nn1 [4t, N-[6-[2–(4-methoxyphenyl)ethynyl]pyridazin-3-yl]-2-(propanoylamino)benzamide]",0,–
"C=CC(=O)N[C@H]1CCOC[C@H]1Nc1ncc2cc(-c3c(Cl)c(OC)cc(OC)c3Cl)ccc2n1 [BLU554, fisogatinib, reference compound]",97,inhibition at 1 µM (FGFR2): 11%; inhibition at 1 µM (FGFR3): 10%; inhibition at 1 µM (FGFR1): 29%
